Results: ChEMBL document CHEMBL2407049, “Cyclopeptide alkaloids: stereochemistry and synthesis of the precursors of discarines C and D and myrianthine A” (2013)
The source made the active and inactive calls. No cut-off for these calls is given here.

Columns and labels:
Cryptococcus neoformans = test: Antifungal activity against Cryptococcus neoformans ATCC 28952 assessed as concentration required to inhibit fungal growth after 24 hrs by TLC assay; format: functional
Method in brief: (§1)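 Direct TLC bioautography: compound amounts from 50 to 1.56 μg applied to precoated TLC plates, overlaid with Mueller Hinton or Sabouraud agar inoculated with microorganism suspension (10⁵ cfu mL⁻¹). Plates incubated 24 h at 37 °C, then stained with aqueous 2,3,5-triphenyltetrazolium chloride (1 mg mL⁻¹). The lowest amount giving an inhibition zone was recorded; <50 μg counted active. Triplicate.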

Klebsiella pneumoniae [1] = test: Antibacterial activity against Klebsiella pneumoniae ATCC 10031 assessed as concentration required to inhibit bacterial growth after 24 hrs by TLC assay; format: functional; method in brief: as §1
Staphylococcus aureus [2] = test: Antibacterial activity against Staphylococcus aureus ATCC 6538p assessed as concentration required to inhibit bacterial growth after 24 hrs by TLC assay; format: functional; method in brief: as §1
[3] = tested on: Staphylococcus epidermidis; test: Antibacterial activity against Staphylococcus epidermidis ATCC 12228 assessed as concentration required to inhibit bacterial growth after 24 hrs by TLC assay; format: functional; method in brief: as §1
Candida dubliniensis = test: Antifungal activity against Candida dubliniensis SM 26 clinical isolate assessed as concentration required to inhibit fungal growth after 24 hrs by TLC assay; format: functional; method in brief: as §1
Kocuria rhizophila [4] = test: Antibacterial activity against Micrococcus luteus ATCC 9341 assessed as concentration required to inhibit bacterial growth after 24 hrs by TLC assay; format: functional; method in brief: as §1
Escherichia coli [5] = test: Antibacterial activity against Escherichia coli ATCC 11103 assessed as concentration required to inhibit bacterial growth after 24 hrs by TLC assay; format: functional; method in brief: as §1
Saccharomyces cerevisiae = test: Antifungal activity against Saccharomyces cerevisiae ATCC 2601 assessed as concentration required to inhibit fungal growth after 24 hrs by TLC assay; format: functional; method in brief: as §1
[6] = Antibacterial activity against Salmonella Setubal ATCC 19196 assessed as concentration required to inhibit bacterial growth after 24 hrs by TLC assay; format: functional, Salmonella enterica subsp. enterica serovar Setubal; method in brief: as §1
Candida albicans = test: Antifungal activity against Candida albicans ATCC 10231 assessed as concentration required to inhibit fungal growth after 24 hrs by TLC assay; format: functional; method in brief: as §1
Candida tropicalis = test: Antifungal activity against Candida tropicalis ATCC 750 assessed as concentration required to inhibit fungal growth after 24 hrs by TLC assay; format: functional; method in brief: as §1
[7] = tested on: Staphylococcus epidermidis; test: Antibacterial activity against Staphylococcus epidermidis ATCC 12228 assessed as growth inhibition at 50 to 1.56 ug after 24 hrs by TLC assay; format: functional; method in brief: as §1
[8] = tested on: Salmonella enterica subsp. enterica serovar Setubal; test: (§2) Antibacterial activity against Salmonella Setubal ATCC 19196 assessed as growth inhibition at 50 to 1.56 ug after 24 hrs by TLC assay; format: functional; method in brief: as §1
Kocuria rhizophila [9] = test: Antibacterial activity against Micrococcus luteus ATCC 9341 assessed as growth inhibition at 50 to 1.56 ug after 24 hrs by TLC assay; format: functional; method in brief: as §1
Klebsiella pneumoniae [10] = test: Antibacterial activity against Klebsiella pneumoniae ATCC 10031 assessed as growth inhibition at 50 to 1.56 ug after 24 hrs by TLC assay; format: functional; method in brief: as §1
Escherichia coli [11] = test: Antibacterial activity against Escherichia coli ATCC 11103 assessed as growth inhibition at 50 to 1.56 ug after 24 hrs by TLC assay; format: functional; method in brief: as §1
Staphylococcus aureus [12] = test: Antibacterial activity against Staphylococcus aureus ATCC 6538p assessed as growth inhibition at 50 to 1.56 ug after 24 hrs by TLC assay; format: functional; method in brief: as §1
[13] = as §2; format: functional, Salmonella enterica subsp. enterica serovar Setubal; method in brief: as §1

SMILES	Activity (Cryptococcus neoformans)	Activity (Klebsiella pneumoniae [1])	Activity (Staphylococcus aureus [2])	Activity [3]	Activity (Candida dubliniensis)	Activity (Kocuria rhizophila [4])	Activity (Escherichia coli [5])	Activity (Saccharomyces cerevisiae)	Activity [6]	Activity (Candida albicans)	Activity (Candida tropicalis)	further results
COC(=O)[C@H](CC(C)C)NC(=O)[C@@H]([C@@H](O)c1ccccc1)N1CN(C)[C@@H](CC(C)C)C1=O (mixture of isomers)	<50 µg	<50 µg	<50 µg	<50 µg	<50 µg	<50 µg	<50 µg	<50 µg	<50 µg	<50 µg	<50 µg	–
CC(C)C[C@@H]1NC(=O)[C@@H](NC(=O)[C@H](CC(C)C)N(C)C)[C@H](c2ccccc2)Oc2ccc(cc2)/C=C\NC1=O (mixture of isomers)	>50 µg	>50 µg	>50 µg	>50 µg	>50 µg	>50 µg	>50 µg	>50 µg	>50 µg	>50 µg	>50 µg	–
COC(=O)[C@H](CC(C)C)NC(=O)[C@H](NC(=O)[C@H](CC(C)C)N(C)C)[C@@H](O)c1ccccc1 (mixture of isomers)	<50 µg	<50 µg	<50 µg	<50 µg	<50 µg	<50 µg	<50 µg	<50 µg	<50 µg	<50 µg	<50 µg	–
CC[C@H](C)[C@H](NC(=O)[C@H](NC(=O)[C@H](CC(C)C)N(C)C)[C@H](Oc1ccc(C=O)cc1)c1ccccc1)C(=O)OC	<50 µg	<50 µg	<50 µg	<50 µg	<50 µg	<50 µg	<50 µg	<50 µg	<50 µg	<50 µg	<50 µg	growth inhibition (GI) [7]: inactive; growth inhibition (GI) [8]: inactive; growth inhibition (GI) (Kocuria rhizophila [9]): inactive; growth inhibition (GI) (Klebsiella pneumoniae [10]): inactive; growth inhibition (GI) (Escherichia coli [11]): inactive; growth inhibition (GI) (Staphylococcus aureus [12]): inactive
COC(=O)[C@H](Cc1ccccc1)NC(=O)[C@@H]([C@H](Oc1ccc(C=O)cc1)c1ccccc1)N1CN(C)[C@@H](CC(C)C)C1=O (mixture of isomers)	<50 µg	<50 µg	<50 µg	<50 µg	<50 µg	<50 µg	<50 µg	<50 µg	<50 µg	<50 µg	<50 µg	–
CC[C@H](C)[C@H](NC(=O)[C@H]([C@@H](Oc1ccc(C=O)cc1)c1ccccc1)N1CN(C)[C@@H](CC(C)C)C1=O)C(=O)OC (mixture of isomers)	<50 µg	<50 µg	<50 µg	<50 µg	<50 µg	<50 µg	<50 µg	<50 µg	<50 µg	<50 µg	<50 µg	–
COC(=O)[C@H](Cc1ccccc1)NC(=O)[C@@H](NC(=O)[C@H](CC(C)C)N(C)C)[C@@H](Oc1ccc(C=O)cc1)c1ccccc1 (mixture of isomers)	<50 µg	<50 µg	<50 µg	<50 µg	<50 µg	<50 µg	<50 µg	<50 µg	<50 µg	<50 µg	<50 µg	Activity [7]: <50 µg; Activity [13]: <50 µg; Activity (Kocuria rhizophila [9]): <50 µg; Activity (Klebsiella pneumoniae [10]): <50 µg; Activity (Escherichia coli [11]): <50 µg; Activity (Staphylococcus aureus [12]): <50 µg
